In ChEMBL document CHEMBL1926568, “Synthesis, biological evaluation and mechanistic studies of totarol amino alcohol derivatives as potential antimalarial agents” (Bioorg Med Chem, 2012):
Activity calls are given as the source filed them. No cut-off for these calls is given here.

What was measured:
Plasmodium falciparum [1] = test: Resistance index, ratio of IC50 for chloroquine-resistant Plasmodium falciparum K1 to IC50 for chloroquine-sensitive Plasmodium falciparum D10; assay type: functional
In short: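 Resistance index computed as IC50 (K1)/IC50 (D10), both from the pLDH assay, each run in duplicate on two separate occasions.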

Plasmodium falciparum [2] = test: Antiplasmodial activity against chloroquine-sensitive Plasmodium falciparum D10 after 48 hrs by lactate dehydrogenase assay; assay type: functional, organism-based; details: D10, 48 h
In short: (§1)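 P. falciparum D10 (CQ-sensitive) and K1 (CQ-resistant) kept in continuous in vitro culture, synchronized with 5% D-sorbitol at ring stage when needed; growth read by parasite lactate dehydrogenase assay; each compound run in duplicate on two separate occasions.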

Plasmodium falciparum [3] = test: Antiplasmodial activity against chloroquine-resistant Plasmodium falciparum K1 after 48 hrs by lactate dehydrogenase assay; assay type: functional, organism-based; details: K1, 48 h; in short: as §1
[4] = Selectivity index, ratio of IC50 for CHO cells to IC50 for chloroquine-resistant Plasmodium falciparum K1; assay type: toxicity, cell-based; details: hamster, CHO cells (cytotoxicity) versus Plasmodium falciparum K1; read-out: Ratio IC50
CHO = test: Cytotoxicity against CHO cells after 48 hrs by MTT assay; assay type: cell-based; details: Cricetulus griseus
In short: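 CHO cells in DMEM:Ham's (1:1) with 10% heat-inactivated FCS and gentamicin, 37 °C, 5% CO2; 1×10^4 cells/well seeded 24 h, then serial dilutions from DMSO stocks (100–0.01 µg/ml) for 48 h, with medium and DMSO controls.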

[5] = Selectivity index, ratio of IC50 for CHO cells to IC50 for chloroquine-sensitive Plasmodium falciparum D10; assay type: toxicity, cell-based; details: hamster, CHO cells (cytotoxicity) versus Plasmodium falciparum D10; read-out: Ratio IC50
Erythrocyte [6] = test: Induction of [3H]-chloroquine accumulation in erythrocytes infected with chloroquine-resistant Plasmodium falciparum K1 trophozoites at 5 uM pre-incubated for 15 mins before exposure to [3H]-chloroquine measured after 1 hr by liquid scintillation counting relative to control; assay type: functional
In short: (§2)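 Synchronized K1-infected erythrocytes at trophozoite stage (1% hematocrit, 5% parasitemia) preincubated with test compound 15 min at 37 °C, then 4 nM 3H-CQ for 1 h at 37 °C; cells spun through dibutylphthalate, pellet digested and counted by liquid scintillation; accumulation expressed relative to untreated control; verapamil 5 µM positive control.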

[7] = Cytotoxicity in un-parasitized erythrocytes assessed as morphological changes at 6.25 ug/ml after 48 hrs by phase contrast microscopy; assay type: cell-based; details: erythrocyte
In short: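 Unparasitized erythrocytes (hematocrit 2%) held 48 h with 6.25 µg/ml compound (diluted from 100 µg/ml stocks), then fixed with 1% glutaraldehyde in paraformaldehyde; cell shape of 20 µl samples examined by phase-contrast light microscopy at ×1000.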

Plasmodium falciparum [8] = test: Antiplasmodial activity against Plasmodium falciparum schizonts assessed as parasitemia at IC50 concentration treated until all schizonts had burst and invasion was assumed to have occurred by Giemsa staining-based microscopy (reference value: 8.83%); assay type: functional
Plasmodium falciparum [9] = test: Antiplasmodial activity against Plasmodium falciparum schizonts assessed as change in parasitemia at IC50 concentration treated until all schizonts had burst and invasion was assumed to have occurred by Giemsa staining-based microscopy relative to control; assay type: functional
Erythrocyte [10] = test: Induction of [3H]-chloroquine accumulation in erythrocytes infected with chloroquine-resistant Plasmodium falciparum K1 trophozoites at 1 ug/ml pre-incubated for 15 mins before exposure to [3H]-chloroquine measured after 1 hr by liquid scintillation counting relative to control; assay type: functional, cell-based; in short: as §2

Structure (SMILES) | Ratio IC50 (Plasmodium falciparum [1]) | IC50 (Plasmodium falciparum [2]) | IC50 (Plasmodium falciparum [3]) | selectivity ratio [4] | IC50 (CHO) | selectivity ratio [5] | fold change (FC) (Erythrocyte [6]) | Activity [7] | Activity (Plasmodium falciparum [8]) | Activity (Plasmodium falciparum [9]) | Activity (Erythrocyte [10])
CC(C)c1c(OCC(O)CN2CCN(c3ccnc4cc(Cl)ccc34)CC2)ccc2c1CC[C@H]1C(C)(C)CCC[C@]21C (single isomer, unassigned) | 0.64 | 1.42 µM | 930 nM | > 100 | 94.2 µM | 67.3 | – | – | – | – | –
c1ccc2c(OCC3CO3)cccc2c1 (stereo unspecified) | – | > 100 µM | – | – | – | – | – | – | – | – | –
COc1ccc(CCN(C)CCCC(C#N)(c2ccc(OC)c(OC)c2)C(C)C)cc1OC (stereo unspecified) | – | – | – | – | – | – | >3 | – | – | – | –
Oc1ccc2ccccc2c1 [BETANAPHTHOL] | – | > 100 µM | – | – | – | – | – | – | – | – | –
CC(C)c1c(OCC(O)CNCc2ccccc2)ccc2c1CC[C@H]1C(C)(C)CCC[C@]21C (stereo partly specified) | 0.1 | 6.47 µM | 650 nM | 22.3 | 14.4 µM | 2.2 | – | Non-toxic | 8.31% | -0.52% | –
OC(CNCc1ccccc1)COc1ccc2ccccc2c1 (racemic) | 2 | 6.77 µM | 13500 nM | 9.1 | 123 µM | 18.2 | – | – | – | – | –
CCN(CC)CC(O)COc1ccc2c(c1C(C)C)CC[C@H]1C(C)(C)CCC[C@]21C (stereo partly specified) | 1.04 | 0.61 µM | 630 nM | 12.2 | 7.73 µM | 12.7 | – | – | – | – | –
CCOc1ccccc1N1CCN(CC(O)COc2ccc3c(c2C(C)C)CC[C@H]2C(C)(C)CCC[C@]32C)CC1 (stereo partly specified) | 0.62 | 1.62 µM | 1010 nM | 181 | 183 µM | 113 | – | – | – | – | –
CN1CCN(CC(O)COc2ccc3ccccc3c2)CC1 (racemic) | 0.19 | 42.9 µM | 8210 nM | 18.1 | 149 µM | 3.5 | – | – | – | – | –
CC(C)c1c(OCC(O)CN2C(=O)c3ccccc3C2=O)ccc2c1CC[C@H]1C(C)(C)CCC[C@]21C (stereo partly specified) | 5.06 | 9.55 µM | 48300 nM | – | – | – | – | – | – | – | –
Oc1cccc2ccccc12 [1-NAPHTHOL] | – | 56.5 µM | – | – | – | – | – | – | – | – | –
CC(C)c1c(OCC(O)CN2CCN(c3ccccc3)CC2)ccc2c1CC[C@H]1C(C)(C)CCC[C@]21C (stereo partly specified) | 0.71 | 2.56 µM | 1810 nM | 58.1 | 105 µM | 41.2 | – | – | – | – | –
CC(C)c1c(O)ccc2c1CC[C@H]1C(C)(C)CCC[C@]21C [TOTAROL] | 0.99 | 11.8 µM | 11700 nM | 14.6 | 170 µM | 14.5 | – | – | – | – | –
OC(CNCc1ccccc1)COc1cccc2ccccc12 (racemic) | 0.14 | 5.18 µM | 730 nM | 11.2 | 8.27 µM | 1.6 | – | – | 10.24% | 1.41% | –
CC(C)c1c(OCC(O)CN2CCCCC2)ccc2c1CC[C@H]1C(C)(C)CCC[C@]21C (stereo partly specified) | 0.7 | 1.08 µM | 750 nM | 4 | 2.99 µM | 2.8 | – | – | – | – | –
CC(C)c1c(OCC2CO2)ccc2c1CC[C@H]1C(C)(C)CCC[C@]21C (stereo partly specified) | 1.36 | 10.3 µM | 14000 nM | – | – | – | – | – | – | – | –
Oc1ccccc1 [PHENOL] | – | > 100 µM | – | – | – | – | – | – | – | – | –
CC(C)c1c(OCC(O)CN2CCN(C)CC2)ccc2c1CC[C@H]1C(C)(C)CCC[C@]21C (stereo partly specified) | 1.03 | 1.36 µM | 1390 nM | 2.7 | 3.73 µM | 2.7 | – | Toxic | – | – | Active
CC(C)NCC(O)COc1ccc2c(c1C(C)C)CC[C@H]1C(C)(C)CCC[C@]21C (stereo partly specified) | 0.14 | 1.05 µM | 170 nM | 8.7 | 1.28 µM | 1.2 | – | Non-toxic | 5.43% | -3.4% | –
CC(C)c1c(OCC(O)CN2CCOCC2)ccc2c1CC[C@H]1C(C)(C)CCC[C@]21C (mixture of isomers) | 0.27 | 2.07 µM | 560 nM | 10 | 5.61 µM | 2.7 | – | – | – | – | –
CC(C)c1c(OCC(O)CN2CCN(c3ccccc3Cl)CC2)ccc2c1CC[C@H]1C(C)(C)CCC[C@]21C (single isomer, unassigned) | 0.23 | 3.25 µM | 940 nM | 207 | 186 µM | 57.3 | – | – | – | – | –
CN1CCN(CC(O)COc2ccccc2)CC1 (racemic) | – | > 100 µM | – | – | – | – | – | – | – | – | –
CN1CCN(CC(O)COc2cccc3ccccc23)CC1 (racemic) | 0.17 | 41.8 µM | 7230 nM | 36.1 | 261 µM | 6.2 | – | – | – | – | –
CC(C)NCC(O)COc1cccc2ccccc12 (racemic) [PROPRANOLOL] | – | – | – | – | – | – | – | – | 5.35% | -3.48% | –
c1ccc(OCC2CO2)cc1 (stereo unspecified) | – | 77 µM | – | – | – | – | – | – | – | – | –
OC(COc1cccc2ccccc12)CN1CCN(c2ccccc2Cl)CC1 (racemic) | – | > 100 µM | – | – | – | – | – | – | – | – | –
